Experiment: Toxicity liver stage against HepG2, at 10uM
Format: cell-based
Set-up: test concentration 10 uM, cell line HepG2-A16-CD81EGFP
Conditions: human, HepG2-A16-CD81EGFP cells; read-out: INHIBITION
Outline: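 Uninfected HepG2-A16-CD81EGFP cells, 3 × 10^3 per well, 1536-well, plated on prespotted compound at 10 μM final, parasite-free screening media added to match infected plates; puromycin 10 μM positive, DMSO 0.5% negative; run in parallel with 48 h PbLuc assay at 37 °C, 5% CO2; viability by CellTiter-Glo luminescence, normalized to controls.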

| Compound | cytotoxicity at 10 µM |
| --- | --- |
| O=C(c1cccnc1O)N(CCO)Cc1cc(Br)ccc1F | 6.27% |
| CCc1c(C)nc2cc(C3CCN(Cc4cccnc4)C3)nn2c1O (configuration not stated) | -25.4% |
| CCN(C)C[C@H]1CC[C@@H](Cc2ccc3c(cnn3C)c2)O1 | -0.957% |
| Cc1ncc(-c2ccnc(NC3CC3)n2)c(-c2cccnc2)n1 | -14.2% |
| CN(Cc1cccnc1)C[C@@H]1OC[C@H]2CN(C(=O)C3CC3)CC[C@H]21 | -136% |
| CC(C)C(C(=O)NCc1ccccc1-n1cccn1)N(C)C (configuration not stated) | -3.17% |
| CCc1nc(CN(C)Cc2nnc(-c3cccs3)o2)cs1 | 6.37% |
| Cn1cncc1-c1nnc([C@H]2CCN(Cc3cccnc3)C2)o1 | -4.39% |
| Cn1cc(C(=O)Nc2ccc(CN3CCOCC3)cn2)cn1 | 6.95% |
| c1cnc(C2CCCN2c2cnccn2)cn1 (configuration not stated) | -22.6% |
| CC(C#N)CNS(=O)(=O)c1ccc(Br)c(F)c1 (configuration not stated) | -12.3% |
| CC(C)N(Cc1cccnc1)C(=O)CCSc1ccc(C#N)cc1 | 27.1% |
| O=c1[nH][nH]cc1-c1ccnc(NCCN2CCCCC2)n1 | -10.4% |
| COCCCC1CCCCN1Cc1cc(F)ccc1-n1cccn1 (configuration not stated) | -3.13% |
| Cc1cccc(C(C(=O)NCCn2cccc2)N(C)C)c1 (configuration not stated) | -9.12% |
| Cc1nc(CNC(=O)C(C)Oc2ccccc2F)no1 (configuration not stated) | 5.43% |
| COc1cccc(CNC(=O)N2CCCC(Cn3cc(CN)nn3)C2)c1 (configuration not stated) | -2.07% |
| CC(C)(C)C(O)CN1CCN(C(=O)c2cccc3ncccc23)CC1 (configuration not stated) | 4.67% |
| Cc1nc(SCC(=O)Nc2ccc(C(N)=O)cc2)c(C#N)c(C)c1C | -5.28% |
| Cc1ccc(C(=O)Cc2c(Cl)nc3n(C)c(=O)n(C)c(=O)n23)cc1 | -3.96% |
| O=C(C1CCCN(c2nc3ccccc3cc2CO)C1)N1CCCC1 (configuration not stated) | -47.5% |
| O=C(CSCCN1CCOCC1)N1CCc2ccccc2C1 | -6.58% |
| CCn1cc(-c2cc(C(=O)N3CCOCC3)c3cc(Cl)ccc3n2)cn1 | -1.53% |

| Compound | cytotoxicity at 10 µM |
| --- | --- |
| Cc1cccc(N2CCC3(CCN(Cc4ccccn4)CC3)CC2)n1 | 4.17% |
| Cc1ccccc1CN1CCC2(COCc3cnc(N(C)C)nc32)C1 (configuration not stated) | -8.22% |
| Cc1nn(C)c(C)c1C1COCCN1C(=O)NC1CC1 (configuration not stated) | 3.21% |
| O=c1cc(-c2ccccc2)nc2n1CCCCC2 | 1.36% |
| Cc1nc(CN(C)C2CCN(CCCc3ccccc3)C2)no1 (configuration not stated) | -16.1% |
| CC(C)(C)OC(=O)N1CC(CC(=O)NCc2ccnc(C3CC3)c2)C1 | 5.54% |
| CC(O)CN1CCN(C(=O)Cc2ccccc2Cl)CC1 (configuration not stated) | -9.6% |
| Cc1nc(C)n(C2CCCN(C(=O)Cc3cn4ccccc4n3)C2)n1 (configuration not stated) | -18.3% |
| c1ccc(OC[C@]23COC[C@H]2CN(c2ncccn2)C3)nc1 | -14.1% |
| CC(=O)N1CCC2(C1)c1ccccc1S(=O)(=O)N2CCC(C)C (configuration not stated) | -9.11% |
| CC(C)c1nccc(C2CC(=O)Nc3n[nH]c(C4CCC4)c32)n1 (configuration not stated) | -14.6% |
| CCN(C)c1ncnc2c1CCN(c1ccc(C)nn1)CC2 | -94.7% |
| CN1CCC2(CC1)C(=O)N(C)c1ccc(F)cc12 | -115% |
| COCCNc1nnc(-c2ccc(C)nc2)s1 | -8.55% |
| Cc1cccc(CNc2n[nH]c(C)n2)c1 | -4.09% |
| COc1ccc(F)cc1CN(CC(N)=O)C(C)C | -1.68% |
| Cc1cn(CC(=O)NC2CCN(C(=O)C3CC3)CC2)c2ccccc12 | -3.57% |
| COCCN(Cc1ccc(F)cc1C#N)CC(F)(F)F | -3.02% |
| CN(C)C(=O)CN1CCn2cc(Cn3cccn3)nc2C1 | 4.96% |
| c1cnc(N2CCO[C@H]3[C@H](OCC4CC4)CC[C@@H]32)nc1 | 5.88% |
| O=C1O[C@@H]2CN(c3ncccn3)C[C@@H]2N1CCCc1ccc(F)cc1 | -0.74% |
| CN1CC(=O)N(c2cccnc2)CC12CCN(C(=O)c1cccnc1)C2 (configuration not stated) | 2.25% |
| CC(=O)N1N=C(COc2ccc3c(c2)OCO3)OC1c1ccc(C)cc1 (configuration not stated) | 1.22% |

| Compound | cytotoxicity at 10 µM |
| --- | --- |
| COC(=O)[C@@H]1CN(C(=O)c2cscn2)C[C@H]1c1ccc(OC)cc1 | -31.6% |
| O=C(c1ccsc1)N1C[C@H](N2CCOCC2)[C@@H]2OCCC[C@@H]21 | 8.28% |
| CCc1ncc(CN(CCc2ccccc2)Cc2cccs2)cn1 | 2.44% |
| Cc1n[nH]c(=O)c2c(NC(=O)CN3CCCC(C(F)(F)F)C3)oc(C)c12 (configuration not stated) | -4.87% |
| Cc1ccnc(N2Cc3cnn(Cc4ccc(F)cc4)c3C2)n1 | 3.59% |
| CN(Cc1cccnc1)Cc1cncc2c1CCN(c1ccccn1)C2 | -108% |
| COc1ccc(Cl)cc1-c1cc(NC(=O)C2CNC(=O)N2)[nH]n1 (configuration not stated) | -1.12% |
| O=C1NCCCN1Cc1nc(-c2ccc(N3CCCCC3)cc2)no1 | 3.24% |
| Cc1[nH]ccc1C(=O)NCC1CC(=O)N(CCc2ccccc2)C1 (configuration not stated) | -1.92% |
| COc1ccc(C(=O)N(C)Cc2cccc(C#N)c2)c(OC)c1OC | -17.1% |
| CN(Cc1cc[nH]n1)C(C(=O)O)c1ccc(Cl)cc1 (configuration not stated) | 0.595% |
| N#CCCN(Cc1ccccn1)C(=O)Nc1cccnc1 | 0.525% |
| Cc1noc(C)c1CNS(=O)(=O)N(C)Cc1ccc(Cl)cc1 | 11.2% |
| O=c1[nH]c(CCN2CCCCC2Cn2cccn2)nc2ccccc12 (configuration not stated) | -16.4% |
| Cn1ncc2c(=O)[nH]c(CN3CCc4ccccc4C3)nc21 | -2.72% |
| CN(Cc1cccnc1)C(=O)NC1CCN(Cc2ccccn2)CC1 | -18.2% |
| CC(C)c1noc(CN2CCN(C(=O)c3ccncc3F)CC2)n1 | -10.9% |
| CCOc1ncccc1NC(=O)NC1CCCN(c2ncccn2)C1 (configuration not stated) | -10.6% |
| CCN(CC1CCCO1)C(=O)Nc1cc(OC)c(OC)cc1C (configuration not stated) | -10.9% |
| O=C1N(c2ccccc2)C[C@H]2CN(C3CCC3)CCN12 | 6.09% |
| CC(C)NC(=O)C1CN(Cc2ccc(F)cc2)CC12CCOCC2 (configuration not stated) | 3.86% |
| O=C(c1ccoc1)N1CCc2ncnc(NCc3ccccn3)c2CC1 | 0.224% |
| CCCNC(=O)N1CCC(Oc2cc(C)ccc2F)(C(=O)O)CC1 | -23.8% |

| Compound | cytotoxicity at 10 µM |
| --- | --- |
| COc1ccc(C2CCCN2C(=O)NCCNc2ccccn2)cc1 (configuration not stated) | 6.64% |
| CCn1cc(NC(=O)c2cccc(CN3C[C@@H](C)O[C@@H](C)C3)c2)nn1 | 1.31% |
| CCn1cc2c(n1)CN(Cc1ccc(C)o1)CC2COCC1CC1 (configuration not stated) | -80.7% |
| CCn1nccc1CN(C)c1[nH]cnc2nc(C)nc1-2 | -7.97% |
| CN(Cc1cccnc1)[C@@H]1CN(C(=O)c2ccno2)[C@@H]2CCCO[C@H]12 | -118% |
| Cc1ccccc1N1CCN(C(=O)c2cccnc2-n2cncn2)CC1 | 8.35% |
| N#Cc1cccc(C(=O)N2CCc3ncc(Cn4cccn4)n3CC2)c1 | 5.84% |
| Cc1noc(NC(=O)c2ccc(C)c(F)c2)n1 | -10.1% |
| CC(C)N1CCCC1c1cc(C(F)(F)F)[nH]n1 (configuration not stated) | 0.171% |
| Cc1ncc(CN2CCOC(CN(C)c3cccnn3)C2)s1 (configuration not stated) | 2.86% |
| COc1ccc(Cl)cc1CS(=O)(=O)CC(=O)N(C)Cc1ccccc1F | 2.53% |
| Cc1oncc1C(=O)N1CCC2(CCN(Cc3ccccn3)C2=O)C1 (configuration not stated) | -11.4% |
| N#Cc1cc(F)ccc1CN1CCCCC1Cn1cccn1 (configuration not stated) | -2.93% |
| COCC1CN(C(=O)c2cccc(C)n2)Cc2nccn2C1 (configuration not stated) | -103% |
| COc1cccc(-c2n[nH]cc2-c2nc(CN3CCCC3)no2)c1 | -23.2% |
| CC(Cn1cncn1)NCCN1CCc2ccccc21 (configuration not stated) | -3.21% |
| CN(C)C[C@@H]1C[C@@H]2CN(C(=O)Cc3cccs3)CC[C@@H]2N1C | 0.375% |
| CN(C(=O)NCc1ccncc1)C1CCCN(c2ccccc2)C1=O (configuration not stated) | -8.86% |
| CCc1nc(CNc2ccc(F)cc2I)no1 | 3.36% |
| CC(C)Nc1nc2c(s1)C(=O)CN(CC1CC1)C2 | -10.1% |
| CSCC(C)(O)CNS(=O)(=O)c1cccc(C)c1 (configuration not stated) | -2.85% |
| Cc1ccsc1C(=O)N1CCCC(c2[nH]ncc2S(C)(=O)=O)C1 (configuration not stated) | -5.39% |
| COCC(=O)N1CC[C@@H]2O[C@@H](COCC3CCOCC3)CC[C@@H]21 | 0.718% |

| Compound | cytotoxicity at 10 µM |
| --- | --- |
| CCc1cc(N[C@@H](CC(C)C)C(N)=O)n2nc(C)c(C)c2n1 | 7.33% |
| Cn1nnnc1SCc1cc2c(cc1Cl)OCO2 | 1.14% |
| Cc1ccc(-c2noc(CN3CCOC(Cn4cccn4)C3)n2)cc1 (configuration not stated) | -5.98% |
| Cc1ccc(CN2CCC3(C2)C(=O)N(CC(C)C)c2ccccc23)s1 (configuration not stated) | -0.324% |
| c1cnc(-c2nc(CN3CCn4c(nnc4C4CC4)C3)cs2)nc1 | -6.93% |
| CN(C(=O)c1ccco1)c1nc2c(s1)CCCC2 | 13.7% |
| c1ccc(CSc2nnc(C3CC3)s2)nc1 | 0.873% |
| CCC[C@H]1CN(S(=O)(=O)N(C)Cc2ccccc2)C[C@@H]1N | -138% |
| O=C(NCC(O)c1ccc(F)cc1F)c1cccnc1O (configuration not stated) | 7.58% |
| CN(C)C(=O)CS(=O)(=O)Cc1cc(Cl)c2c(c1)OCO2 | -6.24% |
| Cc1ncc2c(n1)CN(CC(=O)Nc1nncs1)CC2 | -10.8% |
| Cc1ccc(N2CCc3ncnc(C)c3CC2)nn1 | -93.6% |
| Cc1nc(-c2ccncc2)ncc1C(C)NC(=O)CN1CCCC1=O (configuration not stated) | 1.74% |
| N#CC1(NC(=O)COC(=O)Cn2cccn2)CCCC1 | 8.89% |
| CC1N(C)C(=O)COC12CCN(C(=O)Cc1ccsc1)CC2 (configuration not stated) | 2.81% |
| CCN1CCN(c2ccc(C(=O)NC(C)C(=O)N(C)C)cc2)CC1 (configuration not stated) | -4.98% |
| Cc1cc(C)c(CNC(=O)CC2CCCO2)c(=O)[nH]1 (configuration not stated) | -10.7% |
| CCN1CCN(c2ncc(-c3cc(C)no3)c(-c3ccco3)n2)CC1 | -11% |
| Cc1ccc2c(c1C)OCC2NCc1ccc(C#N)cc1 (configuration not stated) | 25.8% |
| O=C(Nc1cc(N2CCOCC2)ncn1)c1cnccn1 | -3.45% |

Reference: ChEMBL document CHEMBL4513216, “Probing the Open Global Health Chemical Diversity Library for Multistage-Active Starting Points for Next-Generation Antimalarials” (ACS Infect Dis, 2020)
